Holding throughout (format): functional
For experiment [1], the species on record is Cavia porcellus. Description: Inhibition of histamine release from sensitized guinea pig chopped lung upon antigen challenge at 10 ug/mL. The method, boiled down: (§1)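 Guinea pigs sensitized to ovalbumin; lungs taken 3 weeks later, perfused with Tyrode, chopped into 0.5-mm cubes. 100-mg aliquots in Tyrode were preincubated 5 min at 37 °C, then compound or Tyrode and ovalbumin (5 mg in 0.1 mL) were added. Incubation was 15 min at 37 °C with rocking, and supernatant was bioassayed. Unchallenged control gave spontaneous release. Values are % inhibition, mean of ≥4 samples; Student's t-test.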

For experiment [2], the species on record is Cavia porcellus. The experiment in a line: Inhibition of slow reacting substance of anaphylaxis (SRS-A) release from sensitized guinea pig chopped lung upon antigen challenge at 10 ug/mL. The gist of the method: as §1
Experiment [3] is filed under the species Homo sapiens. Description: Inhibition of Histamine mediator release form passively sensitized human lung upon antigen challenge at 1 ug/mL dose. The gist of the method:
(§2)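 Healthy human lung from carcinoma surgery was chopped into 0.5-mm cubes and passively sensitized 18 h at 18 °C with atopic serum from cocksfoot-pollen-allergic patients. Tissue was preincubated 5 min with compound, challenged with pollen extract (0.1 mL, 1000 noon units) and incubated as for guinea pig lung. Supernatant was bioassayed on guinea pig ileum, with mepyramine-treated (0.4 μg/mL) ileum for SRS-A. Values are % inhibition of mediator release.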

For experiment [4], the species on record is Homo sapiens. Description: Inhibition of Slow reacting substance of anaphylaxis (SRS-A) mediator release form passively sensitized human lung upon antigen challenge at 1 ug/mL dose. The gist of the method: as §2
The species named for experiment [5] is Homo sapiens. The experiment in a line: Inhibition of Histamine mediator release form passively sensitized human lung upon antigen challenge at 10 ug/mL dose. The gist of the method: as §2
For experiment [6], the species on record is Homo sapiens. The experiment in a line: Inhibition of Slow reacting substance of anaphylaxis (SRS-A) mediator release form passively sensitized human lung upon antigen challenge at 10 ug/mL dose. The gist of the method: as §2
For experiment [7], the system named is Cavia porcellus. Description: Mean collapse time after pretreatment with compound divided by mean collapse time of untreated control animals at 50 mg/kg po dose. The gist of the method:
(§3)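 Modified Herxheimer test in conscious sensitized guinea pigs, 4-5 per group. Compound was given orally at 25, 50 or 100 mg/kg 2 or 4 h before antigen challenge. Some groups also received mepyramine 0.5 mg/kg sc 0.5 h before challenge. D = mean collapse time of treated/untreated controls; M+D = mean collapse time of compound+mepyramine/mepyramine-dosed controls.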

Experiment [8] concerns Cavia porcellus. Description: Time of dosing of compound before antigen challenge in conscious sensitized guinea pig at 50 mg/kg po dose. Conditions: dose 50 mg/kg. The gist of the method:
as §3

The test system of experiment [9] is Cavia porcellus. Description: Mean collapse time after pretreatment with compound and mepyramine divided by mean collapse time of mepyramine-dosed control animals at 50 mg/kg po dose. The method, boiled down: as §3

Turning to `CCc1ccc([S+](C)[O-])c(C(=O)c2ccc(C)cc2)c1` (configuration not stated), the Inhibition in the experiment listed under Cavia porcellus [1] is given as 3%; in the experiment listed under Cavia porcellus [2] it was 40%; in the experiment listed under Homo sapiens [3], 0%; in the experiment filed under Homo sapiens [4], 75%; in the experiment listed under Homo sapiens [5] it was 0%; in the experiment filed under Homo sapiens [6] it was 100%.

Turning to `Cc1cccc(/C(=N/O)c2ccccc2)c1O`, the Inhibition worked out at 0% in the experiment filed under Cavia porcellus [2]; 8% in the experiment listed under Homo sapiens [3]; 39% in the experiment listed under Homo sapiens [4]; 15% in the experiment listed under Homo sapiens [5]; 62% in the experiment filed under Homo sapiens [6].

Regarding `Cc1cccc(/C(=N/O)c2ccc(Cl)cc2)c1O`, the Inhibition in the experiment filed under Cavia porcellus [1] and in the experiment filed under Cavia porcellus [2] was 52% throughout.

Turning to `Cc1cccc(C(=O)c2ccc(Cl)cc2)c1O`, the Inhibition in the experiment listed under Cavia porcellus [1] was 6%; in the experiment listed under Cavia porcellus [2], 36%; in the experiment filed under Homo sapiens [4], 100%; in the experiment filed under Homo sapiens [5], 0%; in the experiment filed under Homo sapiens [6] it was 100%.

As to `Cc1ccc(O)c(C(=O)c2ccccc2)c1`, the Inhibition was determined as 78% in the experiment filed under Cavia porcellus [1] and 39% in the experiment listed under Cavia porcellus [2].

As to `CCc1ccc(OC)c(C(=O)c2ccc([N+](=O)[O-])cc2)c1`, the Inhibition in the experiment filed under Cavia porcellus [2] was determined as 0%. Also, the Activity with Cavia porcellus [7] is recorded as 0.8; in the experiment on Cavia porcellus [9], 2.1. In addition, the Time with Cavia porcellus [8] was 2 h.

`CCc1ccc(O)c(C(=O)c2ccccc2)c1`: in the experiment filed under Cavia porcellus [2], the Inhibition is recorded as 22%. Also, the Activity is given as 2.5 in the experiment on Cavia porcellus [7] and 1.2 with Cavia porcellus [9]. The Time with Cavia porcellus [8] worked out at 2 h.

For `CCc1cccc(C(=O)c2ccccc2)c1O`, the Inhibition in the experiment listed under Cavia porcellus [1] was found to be 92%; in the experiment filed under Cavia porcellus [2] it was 37%.

Consider `CCc1ccc(O)c(C(=O)c2cccn2C)c1`, for which, in the experiment listed under Cavia porcellus [2], the Inhibition turned out to be 0%. The Activity amounted to 1.2 in the experiment with Cavia porcellus [7] and 2.3 with Cavia porcellus [9]. The Time with Cavia porcellus [8] is 2 h.

As for `CCc1ccc(SC)c(C(=O)c2ccc(Cl)cc2)c1`, in the experiment filed under Cavia porcellus [2], the Inhibition was 29%. The Activity in the experiment with Cavia porcellus [7] stood at 0.6; with Cavia porcellus [9], 2.3.

As to `CCc1ccc(O)c(/C(=N/O)c2ccc(Cl)cc2)c1`, the Inhibition in the experiment listed under Cavia porcellus [1] is 28%; in the experiment filed under Cavia porcellus [2], 51%; in the experiment listed under Homo sapiens [3], 0%; in the experiment listed under Homo sapiens [4] it was 93%; in the experiment filed under Homo sapiens [5], 0%; in the experiment listed under Homo sapiens [6], 91%.

With `CCc1ccc(/C(=N/O)c2ccc(F)cc2)c(O)c1`, the figures for the Inhibition in the experiment listed under Cavia porcellus [1] and in the experiment filed under Cavia porcellus [2] were 46% and 33%, respectively.

`C=C(c1ccc(F)cc1)c1ccc(CC)cc1O`: the Inhibition in the experiment filed under Cavia porcellus [1] was 0%; in the experiment filed under Cavia porcellus [2], 32%.

Consider `Cc1ccc(O)c(C(=O)c2ccc(Cl)cc2)c1`, for which the Inhibition was 0% in the experiment filed under Cavia porcellus [1] and 46% in the experiment listed under Cavia porcellus [2].

For the molecule `CCc1ccc(O)c(C(=O)c2cccs2)c1`, the Inhibition in the experiment listed under Cavia porcellus [1] is 0%; in the experiment filed under Cavia porcellus [2], 59%; in the experiment filed under Homo sapiens [3] it was 0%; in the experiment listed under Homo sapiens [4], 55%; in the experiment listed under Homo sapiens [5] it was 0%; in the experiment filed under Homo sapiens [6], 67%. The Activity with Cavia porcellus [7] was 0.7; with Cavia porcellus [9], 1.6. The Time in the experiment on Cavia porcellus [8] stood at 2 h.

On to `CCc1cccc(C(=O)c2ccc(Cl)cc2Cl)c1O`, for which the Inhibition in the experiment listed under Cavia porcellus [1] is recorded as 8%; in the experiment listed under Cavia porcellus [2] it was 44%; in the experiment filed under Homo sapiens [3], 20%; in the experiment filed under Homo sapiens [4], 85%; in the experiment filed under Homo sapiens [5], 60%; in the experiment listed under Homo sapiens [6] it was 100%.

As for `CCc1ccc(O)c(C(=O)c2ccccn2)c1`, the Inhibition in the experiment listed under Cavia porcellus [1] is listed as 5%; in the experiment filed under Cavia porcellus [2], 30%.

For `CCc1ccc(O)c(Cc2ccccc2)c1`, the Inhibition was found to be 0% in the experiment filed under Cavia porcellus [1] and 36% in the experiment listed under Cavia porcellus [2]. Also, the Activity with Cavia porcellus [7] amounted to 3; in the experiment on Cavia porcellus [9], 1.6.

Take `CCc1ccc(O)c([S+]([O-])c2ccccc2)c1` (configuration not stated): the Inhibition in the experiment filed under Cavia porcellus [1] and in the experiment filed under Cavia porcellus [2] was 36% in each case.

A word on the Inhibition: it is how much of the control response was suppressed.
